Source: PubChem
MEKK2wt PB1 HTS = modulators of MEK5 binding to wildtype MEKK2, primary screen, biochemical, multiplex bead flow cytometry, Alexa488-MEK5 | Mitogen-activated protein kinase kinase kinase 2 (Homo sapiens), Q9Y2U5 | 1.1% of 290,000 active | binding response (% of control), % at 10 µM | Alexa488-MEK5 binding to MEKK2 WT; actives lie on both sides | AID 1531, 2009; in the data active = binding response below about 67% or above about 130%
MEKK3 PB1 HTS = modulators of MEKK3-MEK5 PB1 binding, primary screen, biochemical, wildtype MEKK3, multiplex bead flow cytometry, Alexa488-MEK5. Mitogen-activated protein kinase kinase kinase 3 (Homo sapiens), Q99759. bead-based flow cytometry, Alexa488-MEK5 binding to MEKK3; actives lie on both sides; 0 = blocked by unlabeled MEK5, 100 = vehicle. 1.4% of 290,000 active. binding response (% of control), % at 10 µM;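 active = binding response more than 3 SD above or below the average of its plate-row segment, actives on both sides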;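 note: Alexa488 bead fluorescence after subtracting the streptavidin-only scavenger bead signal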
ABCG2 inh = ABCG2 efflux pump inhibitors, primary screen, multiplex with ABCB1, IgMXP3 cells, flow cytometry. Broad substrate specificity ATP-binding cassette transporter ABCG2 (Homo sapiens), Q9UNQ0. JC-1 efflux. inhibition, % at 6.6 µM. 0.1% of 190,000 active;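 active = inhibition above 80%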;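 note: 0% = DMSO and 100% = nicardipine control wells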
Target sequence (Q9UNQ0 whole entry, looked up): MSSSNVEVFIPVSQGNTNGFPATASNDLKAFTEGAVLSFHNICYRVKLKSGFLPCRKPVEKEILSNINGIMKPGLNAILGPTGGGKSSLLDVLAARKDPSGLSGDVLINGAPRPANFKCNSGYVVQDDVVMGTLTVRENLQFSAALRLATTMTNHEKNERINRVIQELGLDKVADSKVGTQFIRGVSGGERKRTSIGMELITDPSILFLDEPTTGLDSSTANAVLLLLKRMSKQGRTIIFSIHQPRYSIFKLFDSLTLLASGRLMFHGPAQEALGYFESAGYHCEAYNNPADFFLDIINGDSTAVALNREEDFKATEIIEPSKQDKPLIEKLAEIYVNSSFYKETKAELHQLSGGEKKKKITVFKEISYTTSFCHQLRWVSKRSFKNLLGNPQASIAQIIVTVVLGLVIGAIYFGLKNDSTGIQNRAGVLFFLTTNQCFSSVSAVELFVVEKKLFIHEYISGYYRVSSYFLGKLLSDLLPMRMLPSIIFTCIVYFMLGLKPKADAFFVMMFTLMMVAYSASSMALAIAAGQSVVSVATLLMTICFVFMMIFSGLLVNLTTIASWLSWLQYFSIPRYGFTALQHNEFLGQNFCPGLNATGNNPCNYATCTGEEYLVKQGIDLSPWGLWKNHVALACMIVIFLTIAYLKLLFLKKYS
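Test system: IgMXP3 cells (ABCG2) mixed with DDAO far-red-labelled CCRF-Adr cells (ABCB1). Reagent: JC-1 transporter substrate. Compound dosing: single test compound dose, 6.6 µM final. Times: 10 min compound exposure, 25 °C. Detection: flow cytometry of retained JC-1 fluorescence. Read-out basis: efflux inhibition in percent versus controls. Controls: nicardipine and DMSO wells.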
MEKK2 mut-MEK5 = MEK5 binding signal on mutant MEKK2 PB1, primary screen, biochemical, multiplex bead flow cytometry, Alexa488-MEK5; Alexa488-MEK5 binding to MEKK2 mutant; percent response, % at 10 µM; 0.35% of 290,000 active; AID 1530, 2009; in the data active = percent response above about 24%, passing the limit was not always enough
Efflux pump mplx = inhibitors of Candida efflux pumps in yeast, primary screen, S. cerevisiae, Nile Red, multiplex. S. cerevisiae Candida pump triplex. inhibition, % at 10 µM. 0.44% of 330,000 active. AID 485275, 2010;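 active = plate passing quality check with inhibition over a set limit, or well fluorescence over plate mean plus 4 SD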;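 note: Nile Red retained in pooled yeast measured as flow cytometry median fluorescence; 0% = buffer negative control and 100% = Enniatin B positive control; higher means more Nile Red kept so more efflux inhibition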
ABCB1 block = ABCB1 efflux pump inhibitors, primary screen, cell-based, multiplex, flow cytometry, ABCG2 counter-screen; ATP-dependent translocase ABCB1 (Homo sapiens), P08183; CCRF-Adr cells, JC-1 efflux; inhibition, % at 6.6 µM; 0.067% of 190,000 active; AID 1326, 2008; in the data active = inhibition above about 40%;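 note: 0% = vehicle and 100% = reference inhibitor; higher value means more JC-1 retained so stronger ABCB1 efflux block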
MEKK2wt confirm = modulators of MEK5 binding to wildtype MEKK2, confirmation, biochemical, single concentration, multiplex bead flow cytometry; AID 1892, 2009; binding response (% of control), % at 10 µM; Alexa488-MEK5 binding to MEKK2 WT; actives lie on both sides; 2.4% of 5,900 active; shares compounds with MEKK3 PB1 HTS; in the data active = binding response below about 16% or above about 210%; inactive = in between
MEKK2mut confirm = mutant MEKK2 PB1-MEK5 binding signal retest – biochemical, single concentration, multiplex bead flow cytometry, confirmation. shares compounds with MEKK3 PB1 HTS. Alexa488-MEK5 binding to MEKK2 mutant. percent response, % at 10 µM. 2% of 5,900 active. AID 1893, 2009; in the data active = percent response mostly above about 71%, no sharp cut-off; inactive = mostly below about 38%;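 note: higher means compound restores mutant binding toward wildtype level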
MEKK3-MEK5 inh = MEKK3 wild-type PB1 binding to MEK5, inhibitors, confirmation, biochemical, bead multiplex flow cytometry, single concentration, wildtype. 1.8% of 5,900 active. shares compounds with MEKK3 PB1 HTS. binding response (% of control), % at 10 µM. Alexa488-MEK5 binding to MEKK3; stronger effect = lower value;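 active = binding response below 72% of control, or above a set upper limit, though filed actives all read lower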;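 note: 100% = DMSO only wells and 0% = binding blocked by excess unlabeled MEK5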
Starred values were filed as active, the others as inactive; . = no result given; ! = not confirmed by another sample; [ ] = another dose, or the depositor's remark. Shown are actives, neighbours in structure and some others; about 2.5% of the full set was active somewhere.

SMILES	MEKK2wt PB1 HTS	MEKK3 PB1 HTS	ABCG2 inh	MEKK2 mut-MEK5	Efflux pump mplx	ABCB1 block	MEKK2wt confirm	MEKK2mut confirm	MEKK3-MEK5 inh
O=C(/C=C/c1cccc([N+](=O)[O-])c1)N1CCN(c2ccc(F)cc2)CC1	109.0	133.0*	32.5	0.0	-0.2	1.9	96.0	-5.0	97.0
CC(Cc1ccccc1)NC(=O)CN1C(=O)c2ccccc2S1(=O)=O (stereo not drawn)	108.0	104.0	.	7.0	0.0	.	.	.	.
CC(=O)N=c1c(C#N)cc2c(=O)n3ccccc3nc2n1Cc1ccccc1	105.0	135.0*	7.2	1.0	0.1	3.5	114.0	14.0	91.0
Cc1c2cc(O)c(=O)cc-2oc2cc(O)c(O)cc12	25.0*![inhibitor]	54.0*![inhibitor]	7.5	-6.0	1.0*	47.0*	77.0	-21.0	64.0*
C/C=C(/C)C(=O)O[C@@H]1[C@H](OC(C)=O)c2c(ccc3ccc(=O)oc23)OC1(C)C	97.0	108.0	10.3	5.0	0.1	0.8	.	.	.
N#Cc1nc(-c2ccccc2)oc1NCC1CCCO1 (stereo not drawn)	112.0	147.0*	5.8	0.0	-0.1	0.8	92.0	-8.0	96.0
COc1ccccc1-n1c(CNC(=O)c2cccc([N+](=O)[O-])c2C)n[nH]c1=S	36.0*[inhibitor]	26.0*[inhibitor]	0.5	-33.0	0.3	0.2	96.0	1.0	98.0
COc1ccc(CNCc2cccc(Oc3ccccc3)c2)cc1	117.0	102.0	6.1	11.0	-0.2	5.2	.	.	.
O=[N+]([O-])c1ccc(O)c(C=Nc2ccc3c(c2)OCCO3)c1	99.0	142.0*	1.1	1.0	0.4	0.3	97.0	-6.0	100.0
Cn1c(Cn2c(C(F)(F)F)nc3ccccc32)nc2ccccc21	110.0	109.0	2.1	24.0*	-0.1	0.5	102.0	5.0	103.0
COc1ccc(NC(=O)CSc2nnc(Cn3cnc([N+](=O)[O-])n3)n2C)cc1	77.0	41.0*[inhibitor]	13.5	1.0	0.0	0.4	100.0	-3.0	101.0
NC(N)=N/N=C/c1ccc2cccc(OCc3ccccc3)c2n1	148.0*	104.0	.	31.0	0.0	.	2.0*[inhibitor]	-47.0	2.0*
O=C(COc1ccc(Br)cc1)Nc1cc(S(=O)(=O)N2CCCCC2)ccc1N1CCCCC1	106.0	139.0*	12.2	0.0	0.8	0.3	101.0	-1.0	101.0
O=C(CSc1n[nH]c(=O)[nH]c1=O)c1ccccc1[N+](=O)[O-]	70.0	64.0*[inhibitor]	.	-33.0	-0.1	.	102.0	3.0	107.0
COc1cc(/C=N/n2cnnc2)ccc1OCCOc1ccccc1	93.0	91.0	11.8	-6.0	-0.1	-0.1	.	.	.
O=C(Oc1cccccc1=O)c1ccccc1	95.0	96.0	0.6	-9.0	-0.1	0.1	.	.	.
COc1ccc(NC(=O)CSc2nnc(-c3cccs3)n2N)cc1S(N)(=O)=O	.	.	.	.	0.1	.	.	.	.
CCCc1cc(=O)[nH]c(SCC(=O)Nc2ccc(N3CCCCC3)cc2)n1	.	.	.	.	0.0	.	.	.	.
